The IC50 is the midpoint of a concentration-inhibition curve. Read a high IC50 as a need for much substance. By inhibition is commonly meant how much of the control response was suppressed.

Structures are written as SMILES. Activity calls are given as the source filed them. No cut-off for these calls is given here.

Here are results for 2 molecules from ChEMBL document CHEMBL1933027, “Time-dependent botulinum neurotoxin serotype A metalloprotease inhibitors” (Bioorg Med Chem, 2011).

The target of assay [1] is 72 kDa type IV collagenase (Homo sapiens, UniProt P08253). In words: Inhibition of human MMP2.
Assay [2] deals with Botulinum neurotoxin type A (Clostridium botulinum) (UniProt P0DPI0). As to the kind of experiment: Inhibition of Clostridium botulinum BoNT/A light chain-mediated SNAP-25 substrate cleavage preincubated for 15 mins in presence of glutathione before substrate addition by FRET assay. The method in brief: (§1)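 The potential inactivator (2.5 or 5 mM) was preincubated with compound in the assay mixture for 15 min at 37 °C. 17-mer SNAP-25 substrate and BoNT/A LC were then added, and activity was read in the FRET assay (37 °C, 40 min, ex 398/em 485 nm).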

The target in assay [3] is T1, Interstitial collagenase (Homo sapiens, UniProt P03956).
T1 sequence (P03956 whole entry): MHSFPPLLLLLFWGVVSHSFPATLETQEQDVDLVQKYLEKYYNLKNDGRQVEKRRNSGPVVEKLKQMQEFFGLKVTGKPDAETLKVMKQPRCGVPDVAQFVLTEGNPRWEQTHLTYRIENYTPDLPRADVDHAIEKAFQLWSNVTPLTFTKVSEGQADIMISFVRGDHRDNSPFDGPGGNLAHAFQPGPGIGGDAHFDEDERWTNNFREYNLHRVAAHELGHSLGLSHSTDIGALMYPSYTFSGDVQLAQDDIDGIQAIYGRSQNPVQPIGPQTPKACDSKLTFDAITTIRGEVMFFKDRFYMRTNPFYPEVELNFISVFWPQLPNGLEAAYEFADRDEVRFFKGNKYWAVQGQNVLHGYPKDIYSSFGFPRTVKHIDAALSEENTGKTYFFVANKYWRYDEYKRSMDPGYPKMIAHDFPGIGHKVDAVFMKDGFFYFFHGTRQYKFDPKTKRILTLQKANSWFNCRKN
In words: Inhibition of human MMP1.

Assay [4] deals with Botulinum neurotoxin type A (Clostridium botulinum) (UniProt P0DPI0). In words: Ratio of Kinact to Ki for clostridium botulinum BoNT/A light chain. The method in brief:
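BoNT/A LC was incubated with selected inhibitor concentrations for various times. Remaining activity was then measured by the FRET assay, and kobs/[I] was derived from the plotted data using a published method.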

In assay [5] the target is T2, Botulinum neurotoxin type A (Clostridium botulinum, UniProt P0DPI0). As to the kind of experiment: Inhibition of Clostridium botulinum BoNT/A light chain-mediated SNAP-25 substrate cleavage after 40 mins by FRET assay. Summed up: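 Recombinant BoNT/A LC at 2 nM was incubated with 20 μM SNAP-25 peptide (AA 187–203, DnpK/daciaC-labelled) for 40 min at 37 °C. Cleaved-substrate fluorescence was read at 485 nm with excitation at 398 nm. IC50 is the compound concentration giving 50% inhibition, averaged over two experiments.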

For assay [6], the target named is T2, Botulinum neurotoxin type A. As to the kind of experiment: Inhibition of Clostridium botulinum BoNT/A light chain after 40 mins by HPLC assay. Summed up: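 Incubation was at 37 °C for 40 min with 6 nM BoNT/A LC and 60 μM 17-mer SNAPtide substrate. Samples were separated by reverse-phase C18 HPLC, effluent was monitored at 365 nm, and peaks were quantified by integration.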

Assay [7] has as its target Botulinum neurotoxin type A (Clostridium botulinum) (UniProt P0DPI0). In words: Inhibition of clostridium botulinum BoNT/A-mediated SNAP-25 substrate cleavage in chicken neurons at 30 uM preincubated for 15 mins before substrate addition.
Assay [8] has as its target T3, Lethal factor (Bacillus anthracis, UniProt P15917).
T3 sequence (P15917 whole entry): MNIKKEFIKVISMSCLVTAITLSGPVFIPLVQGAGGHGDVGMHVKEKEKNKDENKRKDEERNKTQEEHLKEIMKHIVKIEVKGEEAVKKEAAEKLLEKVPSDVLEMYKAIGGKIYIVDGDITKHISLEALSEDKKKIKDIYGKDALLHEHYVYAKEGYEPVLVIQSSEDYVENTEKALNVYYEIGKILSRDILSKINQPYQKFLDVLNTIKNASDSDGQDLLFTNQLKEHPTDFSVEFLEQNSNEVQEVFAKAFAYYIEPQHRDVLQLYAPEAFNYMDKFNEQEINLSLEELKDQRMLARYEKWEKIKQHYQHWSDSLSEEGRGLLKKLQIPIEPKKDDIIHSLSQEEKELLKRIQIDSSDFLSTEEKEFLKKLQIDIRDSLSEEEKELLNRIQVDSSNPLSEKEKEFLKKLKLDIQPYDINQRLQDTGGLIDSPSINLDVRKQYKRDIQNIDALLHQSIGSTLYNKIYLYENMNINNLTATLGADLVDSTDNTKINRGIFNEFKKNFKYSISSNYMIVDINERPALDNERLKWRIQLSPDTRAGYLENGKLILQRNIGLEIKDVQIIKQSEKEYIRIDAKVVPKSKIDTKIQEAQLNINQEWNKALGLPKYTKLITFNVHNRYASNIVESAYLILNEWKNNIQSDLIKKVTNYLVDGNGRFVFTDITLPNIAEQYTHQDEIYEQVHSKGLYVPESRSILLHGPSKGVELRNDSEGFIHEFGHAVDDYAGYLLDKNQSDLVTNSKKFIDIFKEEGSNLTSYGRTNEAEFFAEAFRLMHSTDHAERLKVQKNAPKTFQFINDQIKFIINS
In words: Inhibition of Bacillus anthracis lethal factor using MCA-KKVYPYPME[dnp]Kamide peptide substrate after 30 mins by FRET assay.

Assay [9] concerns the target Botulinum neurotoxin type A (Clostridium botulinum) (UniProt P0DPI0). In words: Inhibition of Clostridium botulinum BoNT/A light chain-mediated SNAP-25 substrate cleavage preincubated for 15 mins in presence of zinc ion before substrate addition by FRET assay. The method in brief: as §1
In assay [10] the target is Matrix metalloproteinase-9 (Homo sapiens, UniProt P14780). In words: Inhibition of human MMP9.
Matrix metalloproteinase-9, sequence (P14780 whole entry): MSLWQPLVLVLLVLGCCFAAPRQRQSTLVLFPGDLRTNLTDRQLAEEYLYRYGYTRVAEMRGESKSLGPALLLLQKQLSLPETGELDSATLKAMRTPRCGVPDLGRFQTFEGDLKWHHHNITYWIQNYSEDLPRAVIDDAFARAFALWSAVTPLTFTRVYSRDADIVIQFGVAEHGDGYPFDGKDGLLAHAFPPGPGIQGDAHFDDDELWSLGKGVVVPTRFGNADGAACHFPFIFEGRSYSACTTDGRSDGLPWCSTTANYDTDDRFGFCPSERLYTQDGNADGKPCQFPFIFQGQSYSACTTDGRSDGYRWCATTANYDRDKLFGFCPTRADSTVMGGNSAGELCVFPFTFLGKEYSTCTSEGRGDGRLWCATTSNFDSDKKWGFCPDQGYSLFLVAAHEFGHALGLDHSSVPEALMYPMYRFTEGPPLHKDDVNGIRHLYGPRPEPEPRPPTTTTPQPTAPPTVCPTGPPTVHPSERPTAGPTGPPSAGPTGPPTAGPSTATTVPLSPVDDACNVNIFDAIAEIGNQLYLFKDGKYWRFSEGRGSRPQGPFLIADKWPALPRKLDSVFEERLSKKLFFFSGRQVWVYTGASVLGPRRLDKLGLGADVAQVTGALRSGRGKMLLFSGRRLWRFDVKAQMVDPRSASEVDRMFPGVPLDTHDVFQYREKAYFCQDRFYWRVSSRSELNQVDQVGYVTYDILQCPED

Botulinum neurotoxin type A (Clostridium botulinum), sequence (P0DPI0 2-448 limits assumed): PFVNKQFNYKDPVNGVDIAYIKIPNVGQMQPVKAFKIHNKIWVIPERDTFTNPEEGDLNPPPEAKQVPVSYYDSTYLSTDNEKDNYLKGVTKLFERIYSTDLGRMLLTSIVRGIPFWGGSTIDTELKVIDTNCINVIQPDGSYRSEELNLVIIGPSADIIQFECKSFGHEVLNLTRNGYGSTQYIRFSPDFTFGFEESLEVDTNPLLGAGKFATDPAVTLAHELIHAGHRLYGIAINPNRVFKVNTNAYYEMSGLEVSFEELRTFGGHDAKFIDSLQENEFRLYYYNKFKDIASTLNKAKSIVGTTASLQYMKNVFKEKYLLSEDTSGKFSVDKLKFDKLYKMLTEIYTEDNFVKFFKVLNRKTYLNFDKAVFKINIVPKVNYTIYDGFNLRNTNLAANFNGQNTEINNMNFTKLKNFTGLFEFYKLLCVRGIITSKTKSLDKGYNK
T2 sequence (P0DPI0 2-448 limits assumed): as above
72 kDa type IV collagenase, sequence (P08253 whole entry): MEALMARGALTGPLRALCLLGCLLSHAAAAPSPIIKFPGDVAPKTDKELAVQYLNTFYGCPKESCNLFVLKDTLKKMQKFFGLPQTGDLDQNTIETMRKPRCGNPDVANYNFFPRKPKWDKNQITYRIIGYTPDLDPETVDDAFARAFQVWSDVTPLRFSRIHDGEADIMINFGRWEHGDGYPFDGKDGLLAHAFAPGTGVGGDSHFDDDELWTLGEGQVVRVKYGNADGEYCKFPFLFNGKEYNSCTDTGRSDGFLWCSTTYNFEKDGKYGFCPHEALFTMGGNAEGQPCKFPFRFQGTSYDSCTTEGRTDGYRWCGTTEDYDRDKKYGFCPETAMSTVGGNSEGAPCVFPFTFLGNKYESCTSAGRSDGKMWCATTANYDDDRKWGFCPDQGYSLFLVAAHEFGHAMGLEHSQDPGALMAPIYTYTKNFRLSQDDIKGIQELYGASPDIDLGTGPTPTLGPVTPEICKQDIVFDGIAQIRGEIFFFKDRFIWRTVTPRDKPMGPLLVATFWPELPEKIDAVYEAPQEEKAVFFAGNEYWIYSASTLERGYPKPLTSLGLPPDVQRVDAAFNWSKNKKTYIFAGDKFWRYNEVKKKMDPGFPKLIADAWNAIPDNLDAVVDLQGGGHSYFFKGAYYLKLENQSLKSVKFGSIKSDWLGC

Turning to `COc1ccc(/C=C(\C#N)c2nc3ccccc3[nH]2)cc1I`, the IC50 in assay [1] is over 100 µM; in assay [3] it was over 100 µM; in assay [5], 7.2 µM; in assay [6], 10 µM; in assay [8], 74 µM; in assay [10] it was over 100 µM. For the same molecule, the inhibition result in assay [2] is “inactive”. Further, the Ratio in [4] worked out at 979 M⁻¹ s⁻¹. For the same molecule, the inhibition in assay [7] is under 10%. For the same molecule, the inhibition result in [9] is “Active”.
`N#C/C(=C\c1ccc(-c2cccs2)s1)c1nc2ccccc2[nH]1`: the IC50 in assay [1] was over 100 µM; in [3], over 100 µM; in assay [5], 26 µM; in [6], 29 µM; in assay [8], over 100 µM; in assay [10], over 100 µM. The inhibition result in assay [2] and in [9] was “Active” in each case. Moreover, the Ratio in [4] was determined as 326 M⁻¹ s⁻¹. This molecule also had an inhibition in assay [7] of 58%.
